Reference: ChEMBL document CHEMBL5512684 (J Med Chem, 2024)
Peptide text beside a SMILES is read from it.

What was measured:
[1] = molecular target: T1, Neuronal acetylcholine receptor subunit alpha-7 (Homo sapiens, UniProt P36544); assay: (§1) Antagonist activity at human alpha7 nAChR expressed in Xenopus laevis oocytes assessed as inhibition of Ach-induced response by measuring residual activity at 10 uM at -70 mV holding potential measured after 5 mins by two electrode voltage-clamp electrophysiology method relative to control; type: cell-based; settings: Oocyte
T1 sequence (P36544 whole entry): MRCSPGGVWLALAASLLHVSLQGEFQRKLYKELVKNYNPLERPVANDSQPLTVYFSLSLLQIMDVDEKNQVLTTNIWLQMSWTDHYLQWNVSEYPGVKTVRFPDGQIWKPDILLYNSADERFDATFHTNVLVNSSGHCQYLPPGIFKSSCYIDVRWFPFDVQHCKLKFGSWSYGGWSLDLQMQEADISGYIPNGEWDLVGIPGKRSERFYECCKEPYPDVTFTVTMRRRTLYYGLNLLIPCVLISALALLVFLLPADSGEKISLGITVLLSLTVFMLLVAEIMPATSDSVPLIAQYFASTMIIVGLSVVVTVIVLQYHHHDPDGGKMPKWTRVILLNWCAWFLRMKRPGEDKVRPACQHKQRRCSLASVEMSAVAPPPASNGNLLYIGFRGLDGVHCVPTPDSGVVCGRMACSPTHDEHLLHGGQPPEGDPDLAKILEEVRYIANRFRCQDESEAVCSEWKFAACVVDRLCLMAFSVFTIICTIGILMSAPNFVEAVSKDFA
Outline: (§2)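 Single-point test at 10 μM peptide, applied for 5 min in a static bath to oocytes under TEVC at −70 mV. ACh 100 μM (α7, α9, α9α10) or 3 mM (α10), pulsed every 60 s. The ACh response was normalized to the response after a 5-min bath application of control saline.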

[2] = molecular target: T2, Neuronal acetylcholine receptor subunit alpha-9 (Homo sapiens, UniProt Q9UGM1); assay: Antagonist activity at human alpha9 nAChR expressed in Xenopus laevis oocytes assessed as inhibition of Ach-induced response at -70 mV holding potential measured after 5 mins by two electrode voltage-clamp electrophysiology method; type: cell-based, Oocyte
T2 sequence (Q9UGM1 whole entry, the tested form may be a part): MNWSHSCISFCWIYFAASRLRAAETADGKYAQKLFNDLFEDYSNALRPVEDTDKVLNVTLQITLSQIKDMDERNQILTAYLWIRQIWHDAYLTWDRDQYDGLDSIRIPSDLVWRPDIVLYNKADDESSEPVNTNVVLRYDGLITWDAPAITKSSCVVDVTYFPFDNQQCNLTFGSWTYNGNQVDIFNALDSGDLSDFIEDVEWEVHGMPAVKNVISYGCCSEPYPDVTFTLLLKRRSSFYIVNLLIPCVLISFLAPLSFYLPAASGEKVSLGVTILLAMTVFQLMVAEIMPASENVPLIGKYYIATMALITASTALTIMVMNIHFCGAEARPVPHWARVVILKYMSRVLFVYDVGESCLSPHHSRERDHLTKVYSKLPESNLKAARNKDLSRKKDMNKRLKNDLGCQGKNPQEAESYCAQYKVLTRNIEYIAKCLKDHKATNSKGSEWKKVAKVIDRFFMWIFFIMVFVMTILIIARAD
Outline: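 Human α9 or α9α10 cRNA in stage IV–V oocytes kept at 16 °C; α9-only oocytes incubated with 5 mM choline. TEVC at −70 mV, 1–4 days post-injection. 1 s pulses of 100 μM ACh every 60 s until responses were stable. Peptide perfused (≤1 μM) and responses normalized to the mean of three control responses. Above 1 μM, 5-min static bath normalized to a 5-min control-saline bath.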

[3] = molecular target: T1, Neuronal acetylcholine receptor subunit alpha-7; assay: Antagonist activity at human alpha7 nAChR expressed in Xenopus laevis oocytes assessed as inhibition of Ach-induced response at -70 mV holding potential measured after 5 mins by two electrode voltage-clamp electrophysiology method; type: cell-based, Oocyte
Outline: (§3)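 TEVC at −70 mV after 1–4 days, perfusion ~3 mL/min, saline pH 7.4 with BSA. ACh 3 mM for α10, 100 μM for α7. α7 pulses 500 ms, α10 1 s, every 60 s. Peptide perfused up to 1 μM, static 5-min bath above.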

[4] = molecular target: T3, Neuronal acetylcholine receptor subunit alpha-10 (Homo sapiens, UniProt Q9GZZ6); assay: Antagonist activity at human alpha10 nAChR expressed in Xenopus laevis oocytes assessed as inhibition of Ach-induced response at -70 mV holding potential measured after 5 mins by two electrode voltage-clamp electrophysiology method; type: cell-based, Oocyte; outline: as §3
T3 sequence (Q9GZZ6 whole entry): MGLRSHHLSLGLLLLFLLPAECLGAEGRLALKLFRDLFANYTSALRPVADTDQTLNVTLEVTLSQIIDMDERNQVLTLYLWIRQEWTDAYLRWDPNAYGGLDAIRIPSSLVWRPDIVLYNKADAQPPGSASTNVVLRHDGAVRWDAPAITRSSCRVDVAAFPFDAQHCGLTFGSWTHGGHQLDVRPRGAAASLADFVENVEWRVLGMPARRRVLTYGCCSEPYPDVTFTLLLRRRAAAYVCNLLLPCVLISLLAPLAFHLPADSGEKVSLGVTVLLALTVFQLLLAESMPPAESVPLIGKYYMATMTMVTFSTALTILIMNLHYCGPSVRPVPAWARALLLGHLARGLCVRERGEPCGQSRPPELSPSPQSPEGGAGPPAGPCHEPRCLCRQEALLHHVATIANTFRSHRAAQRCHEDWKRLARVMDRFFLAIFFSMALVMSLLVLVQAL

Homo sapiens [5] = species on record: Homo sapiens; assay: (§4) Selectivity index, ratio of IC50 for antagonist activity at human alpha7 nAChR expressed in Xenopus laevis oocytes assessed as inhibition of Ach-induced response to IC50 for antagonist activity at human alpha3beta2 nAChR expressed in Xenopus laevis oocytes assessed as inhibition of Ach-induced response; type: cell-based
[6] = molecular target: T4, Neuronal acetylcholine receptor; alpha9/alpha10 (Homo sapiens) (UniProt Q9UGM1+Q9GZZ6); assay: (§5) Antagonist activity at human alpha9alpha10 nAChR expressed in Xenopus laevis oocytes assessed as inhibition of Ach-induced response by measuring residual activity at 10 uM at -70 mV holding potential measured after 5 mins by two electrode voltage-clamp electrophysiology method relative to control; type: cell-based; settings: Oocyte; outline: as §2
[7] = molecular target: T3, Neuronal acetylcholine receptor subunit alpha-10; assay: Antagonist activity at human alpha10 nAChR expressed in Xenopus laevis oocytes assessed as inhibition of Ach-induced response by measuring residual activity at 10 uM at -70 mV holding potential measured after 5 mins by two electrode voltage-clamp electrophysiology method relative to control; type: cell-based; settings: Oocyte; outline: as §2
[8] = molecular target: Neuronal acetylcholine receptor; alpha9/alpha10 (Homo sapiens, UniProt Q9GZZ6+Q9UGM1); assay: Antagonist activity at human alpha9alpha10 nAChR expressed in Xenopus laevis oocytes assessed as inhibition of Ach-induced response at -70 mV holding potential measured after 5 mins by two electrode voltage-clamp electrophysiology method; type: cell-based, Oocyte
Sequence of Neuronal acetylcholine receptor; alpha9/alpha10 (Q9UGM1 whole entry): as the sequence (Q9UGM1 whole entry, the tested form may be a part) above
Sequence of Neuronal acetylcholine receptor; alpha9/alpha10 (Q9GZZ6 whole entry): as the sequence (Q9GZZ6 whole entry) above

[9] = molecular target: T2, Neuronal acetylcholine receptor subunit alpha-9; assay: Antagonist activity at human alpha9 nAChR expressed in Xenopus laevis oocytes assessed as inhibition of Ach-induced response by measuring residual activity at 10 uM at -70 mV holding potential measured after 5 mins by two electrode voltage-clamp electrophysiology method relative to control; type: cell-based; settings: Oocyte; outline: as §2
Homo sapiens [10] = species on record: Homo sapiens; assay: as §4, with “alpha10” for “alpha7”; type: cell-based
Homo sapiens [11] = species on record: Homo sapiens; assay: as §4, with “alpha9alpha10” for “alpha7”; type: cell-based
Homo sapiens [12] = species on record: Homo sapiens; assay: as §4, with “alpha9” for “alpha7”; type: cell-based
[13] = molecular target: Neuronal acetylcholine receptor; alpha3/beta2 (Homo sapiens, UniProt P17787+P32297); assay: Antagonist activity at human alpha3beta2 nAChR expressed in Xenopus laevis oocytes assessed as inhibition of Ach-induced response at -70 mV holding potential measured after 5 mins by two electrode voltage-clamp electrophysiology method; type: cell-based, Oocyte
Sequence of Neuronal acetylcholine receptor; alpha3/beta2 (P17787 whole entry, the tested form may be a part): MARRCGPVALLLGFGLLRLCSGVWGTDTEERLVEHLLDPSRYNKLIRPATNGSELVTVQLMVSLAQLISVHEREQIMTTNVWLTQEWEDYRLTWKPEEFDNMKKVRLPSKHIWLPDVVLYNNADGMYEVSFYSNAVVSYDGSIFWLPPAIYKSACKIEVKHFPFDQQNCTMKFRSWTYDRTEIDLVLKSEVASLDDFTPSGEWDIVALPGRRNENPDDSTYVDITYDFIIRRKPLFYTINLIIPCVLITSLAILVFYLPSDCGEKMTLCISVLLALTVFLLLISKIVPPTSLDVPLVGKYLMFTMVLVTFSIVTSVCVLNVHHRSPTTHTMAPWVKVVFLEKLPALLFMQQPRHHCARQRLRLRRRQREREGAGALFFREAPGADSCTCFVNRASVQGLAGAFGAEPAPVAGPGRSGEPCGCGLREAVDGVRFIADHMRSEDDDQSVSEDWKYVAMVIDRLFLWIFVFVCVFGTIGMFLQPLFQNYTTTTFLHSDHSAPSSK
Sequence of Neuronal acetylcholine receptor; alpha3/beta2 (P32297 whole entry, the tested form may be a part): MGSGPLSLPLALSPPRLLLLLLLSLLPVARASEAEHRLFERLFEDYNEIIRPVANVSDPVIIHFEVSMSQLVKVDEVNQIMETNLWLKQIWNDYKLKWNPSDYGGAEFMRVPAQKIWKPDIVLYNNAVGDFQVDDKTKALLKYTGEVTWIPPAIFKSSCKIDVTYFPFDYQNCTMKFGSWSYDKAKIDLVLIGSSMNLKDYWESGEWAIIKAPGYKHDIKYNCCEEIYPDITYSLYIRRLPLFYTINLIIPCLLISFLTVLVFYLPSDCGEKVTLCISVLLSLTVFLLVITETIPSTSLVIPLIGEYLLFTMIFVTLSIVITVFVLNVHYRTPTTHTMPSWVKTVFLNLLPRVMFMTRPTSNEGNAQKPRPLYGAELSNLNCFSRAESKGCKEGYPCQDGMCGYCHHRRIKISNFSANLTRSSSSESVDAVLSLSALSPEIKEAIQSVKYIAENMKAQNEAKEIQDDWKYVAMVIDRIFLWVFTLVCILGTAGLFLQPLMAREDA
Outline: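 Oocytes expressing human α3β2 nAChRs were clamped at −70 mV by TEVC 1–4 days after cRNA injection and gravity-perfused with HEPES-buffered saline, pH 7.4. ACh was pulsed every 60 s until responses were stable. Peptide was perfused up to 1 μM, or given as a 5-min static bath above 1 μM. Responses were normalized to control ACh responses.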

[14] = molecular target: T1, Neuronal acetylcholine receptor subunit alpha-7; assay: as §1, with “assessed as” for “by measuring”, “potential preincubated for 5 mins followed by peptide washout and” for “potential”, “15” for “5”, “(reference value: 30 +/- 9%)” for “relative to control”; type: cell-based; settings: Oocyte
Outline: (§6)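 Recovery of ACh-evoked responses was then followed during peptide washout for 15 min. Values are given as percent of control responses.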

[15] = molecular target: T4, Neuronal acetylcholine receptor; alpha9/alpha10 (Homo sapiens); assay: as §5, with “assessed as” for “by measuring”, “potential preincubated for 5 mins followed by peptide washout and” for “potential”, “15” for “5”, “(reference value: 3 +/- 2%)” for “relative to control”; type: cell-based; settings: Oocyte; outline: as §6
[16] = molecular target: T1, Neuronal acetylcholine receptor subunit alpha-7; assay: as §1, with “assessed as” for “by measuring”, “potential preincubated for 5 mins followed by peptide washout and” for “potential”, “15” for “5”, “(reference value: 0.5 +/- 0.2%)” for “relative to control”; type: cell-based; settings: Oocyte; outline: as §6
[17] = molecular target: T4, Neuronal acetylcholine receptor; alpha9/alpha10 (Homo sapiens); assay: as §5, with “assessed as” for “by measuring”, “potential preincubated for 5 mins followed by peptide washout and” for “potential”, “15” for “5”, “(reference value: 0.5%)” for “relative to control”; type: cell-based; settings: Oocyte, filed as antagonist; outline: as §6

Structure (SMILES) | IC50 [3] [µM] | IC50 [8] [µM] | Activity ([1]; filed as antagonist) [%] | Activity ([6]; filed as antagonist) [%] | also measured
CC[C@H](C)[C@H](NC(=O)[C@H](CCC(=O)O)NC(=O)[C@@H]1CCCN1C(=O)[C@H](Cc1c[nH]cn1)NC(=O)[C@H](CC(=O)O)NC(=O)[C@@H](NC(=O)[C@H](CC(N)=O)NC(=O)[C@H](CS)NC(=O)[C@H](C)NC(=O)[C@@H]1CCCN1C(=O)[C@H](Cc1c[nH]cn1)NC(=O)[C@H](CO)NC(=O)[C@H](CS)NC(=O)[C@H](CS)NC(=O)CN)C(C)C)C(=O)N[C@@H](CS)C(=O)O | > 10 | > 10 |  |  | Activity [1]: 81%; IC50 [2]: > 10 µM; IC50 [4]: > 10 µM; Ratio IC50 (Homo sapiens [5]): > 400; Activity [6]: 103%; Activity [7]: 74%; Activity [9]: 91%; Ratio IC50 (Homo sapiens [10]): > 400; Ratio IC50 (Homo sapiens [11]): > 400; Ratio IC50 (Homo sapiens [12]): > 400; IC50 [13]: 0.0254 µM
C[C@H](NC(=O)[C@H](CCCNC(=N)N)NC(=O)[C@H](CCCNC(=N)N)NC(=O)[C@H](Cc1c[nH]cn1)NC(=O)[C@H](CO)NC(=O)[C@H](CCCCN)NC(=O)[C@H](CS)NC(=O)[C@H](C)NC(=O)[C@@H]1CCCN1C(=O)[C@H](Cc1c[nH]cn1)NC(=O)[C@H](CO)NC(=O)[C@H](CS)NC(=O)[C@H](CS)NC(=O)CN)C(=O)N[C@@H](CCCNC(=N)N)C(=O)N[C@@H](CS)C(=O)O (H-GCCSHPACKSHRRARC-OH) | 1.89 | 0.133 | 13 | 0.7 | 
C[C@H](NC(=O)[C@H](CCCNC(=N)N)NC(=O)[C@H](CCCNC(=N)N)NC(=O)[C@H](Cc1c[nH]cn1)NC(=O)[C@H](CO)NC(=O)[C@H](CS)NC(=O)[C@H](C)NC(=O)[C@@H]1CCCN1C(=O)[C@H](Cc1c[nH]cn1)NC(=O)[C@H](CO)NC(=O)[C@H](CS)NC(=O)[C@H](CS)NC(=O)CN)C(=O)N[C@@H](CCCNC(=N)N)C(=O)N[C@@H](CO)C(=O)N[C@@H](CS)C(=O)O (H-GCCSHPACSHRRARSC-OH) | 10.1 | 1.29 | 46 | 6 | 
C[C@H](NC(=O)[C@H](CCCNC(=N)N)NC(=O)[C@H](CCCNC(=N)N)NC(=O)[C@@H]1CCCN1C(=O)[C@H](CO)NC(=O)[C@H](CS)NC(=O)[C@H](C)NC(=O)[C@@H]1CCCN1C(=O)[C@H](Cc1c[nH]cn1)NC(=O)[C@H](CO)NC(=O)[C@H](CS)NC(=O)[C@H](CS)NC(=O)CN)C(=O)N[C@@H](CCCNC(=N)N)C(=O)N[C@@H](CO)C(=O)N[C@@H](CS)C(=O)O (H-GCCSHPACSPRRARSC-OH) | 2.12 | 1.12 | 16 | 10 | Activity [14]: 97%; Activity [15]: 99%
C[C@H](NC(=O)[C@H](CCCNC(=N)N)NC(=O)[C@H](CO)NC(=O)[C@@H]1CCCN1C(=O)[C@H](CO)NC(=O)[C@H](CS)NC(=O)[C@H](C)NC(=O)[C@@H]1CCCN1C(=O)[C@H](Cc1c[nH]cn1)NC(=O)[C@H](CO)NC(=O)[C@H](CS)NC(=O)[C@H](CS)NC(=O)CN)C(=O)N[C@@H](CO)C(=O)N[C@@H](CO)C(=O)N[C@@H](CS)C(=O)O (H-GCCSHPACSPSRASSC-OH) | > 10 |  |  |  | 
C[C@H](NC(=O)[C@H](CCCNC(=N)N)NC(=O)[C@H](CCCNC(=N)N)NC(=O)[C@H](CCCNC(=N)N)NC(=O)[C@H](CO)NC(=O)[C@H](CS)NC(=O)[C@H](C)NC(=O)[C@@H]1CCCN1C(=O)[C@H](Cc1c[nH]cn1)NC(=O)[C@H](CO)NC(=O)[C@H](CS)NC(=O)[C@H](CS)NC(=O)CN)C(=O)N[C@@H](CCCNC(=N)N)C(=O)N[C@@H](CO)C(=O)N[C@@H](CS)C(=O)O (H-GCCSHPACSRRRARSC-OH) | 0.177 | 0.0981 | 1.4 | 1 | Activity [16]: 99%; Activity [17]: 21%
C[C@H](NC(=O)[C@H](CCCNC(=N)N)NC(=O)[C@H](CO)NC(=O)[C@H](CCCNC(=N)N)NC(=O)[C@H](CO)NC(=O)[C@H](CS)NC(=O)[C@H](C)NC(=O)[C@@H]1CCCN1C(=O)[C@H](Cc1c[nH]cn1)NC(=O)[C@H](CO)NC(=O)[C@H](CS)NC(=O)[C@H](CS)NC(=O)CN)C(=O)N[C@@H](CO)C(=O)N[C@@H](CO)C(=O)N[C@@H](CS)C(=O)O (H-GCCSHPACSRSRASSC-OH) | 5.4 | > 10 |  |  | 
